Values joined by “and” are separate entries in the source; they are usually repeats but may differ in a detail not shown here. Equal entries are not always repeated. Where two headings read alike, the source gives them in different places.
Key:
[1] = tested on: human tumor cell lines: MCF-7, NCI-H460 and SF-268; assay: FOH/GGOH rescue of cell growth inhibition; type: cell-based; conditions: for rescue from growth inhibition by GGOH: 20 μM GGOH added; for rescue from growth inhibition by FOH: 20 μM FOH added
Method in brief: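 Cells were grown in RPMI-1640 with 10% FBS and 2 mM L-glutamine at 37°C, 5% CO2. They were seeded at 5,000 cells/well with test compound added, and each well also received FOH or GGOH from ethanol stocks at a fixed 20 μM. After 4 days, growth was read by MTT.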

mouse fetal metatarsal = assay: Mouse fetal metatarsal 45Ca2+ release inhibition assay; conditions: read-out: IC50, 45Ca2+ release inhibition
Human FPPS = biological target: T1, Human FPPS (Homo sapiens, UniProt P14324); assay: Human FPPS inhibition; type: biochemical
T1 sequence (P14324 1-419): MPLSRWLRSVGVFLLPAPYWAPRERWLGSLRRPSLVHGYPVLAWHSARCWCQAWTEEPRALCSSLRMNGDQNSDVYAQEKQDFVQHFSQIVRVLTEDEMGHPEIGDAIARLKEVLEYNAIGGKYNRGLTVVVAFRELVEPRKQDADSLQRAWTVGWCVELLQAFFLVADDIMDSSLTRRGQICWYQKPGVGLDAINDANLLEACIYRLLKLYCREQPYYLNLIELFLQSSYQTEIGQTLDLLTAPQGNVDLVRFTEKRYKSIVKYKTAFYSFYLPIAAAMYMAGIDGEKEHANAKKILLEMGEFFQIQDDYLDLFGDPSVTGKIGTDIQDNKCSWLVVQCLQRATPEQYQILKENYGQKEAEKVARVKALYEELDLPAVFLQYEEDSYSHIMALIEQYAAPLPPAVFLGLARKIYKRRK
Method in brief: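 Recombinant human FPPS condensed geranyl diphosphate with isopentenyl diphosphate, followed by a continuous spectrophotometric phosphate-release assay. Buffer was 50 mM Tris-HCl, 1 mM MgCl2, pH 7.4. Enzyme and test compound were preincubated 30 min at 20°C. IC50 came from a dose-response curve fit.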

SK-ES-1 sarcoma cells = assay: SK-ES-1 sarcoma mouse xenograft; type: in vivo; conditions: athymic nude mice, 5 μg daily intraperitoneal, 30 days
Method in brief: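 Four 6-week-old athymic nude mice each received 1.5×10^7 human SK-ES-1 cells subcutaneously in the right flank. Treatment was daily intraperitoneal test compound (5 μg) for 30 days, or physiological saline. Tumor diameters and body weight were measured weekly, and volume = (smallest diameter)2 × (largest diameter)/2. Statistics used one-way ANOVA with Fisher's PLSD, with p < 0.05 taken as significant.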

[2] = tested on: human tumor cell lines: MCF-7, NCI-H460 and SF-268; assay: Tumor cell growth inhibition; type: cell-based
Method in brief: (§1)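 Cells were grown in RPMI-1640 with 10% FBS and 2 mM L-glutamine at 37°C, 5% CO2, 100% humidity, and seeded at 5,000 cells/well. Test compound came from 0.01 M water stocks as a half-log serial dilution series (0.316 mM to 0.1 pM) prepared before addition. Plates ran 4 days, then MTT dose-response.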

MCF-7 = MCF-7 cell growth inhibition; type: cell-based; conditions: Homo sapiens, MCF7, 96 h, read-out: IC50, tumor cell growth inhibition
Method in brief: as §1

[3] = 14C-labelled olpadronate displacement bone-binding model; conditions: fetal mouse metatarsals, Figure 8b
MDA-MB-231 cells = assay: Matrigel invasion assay; type: cell-based, human; conditions: 24 hours treatment, up to 10 μM
breast cancer patients = conditions: Phase III, 1803 breast cancer patients, zoledronate (+hormone) therapy; cited from earlier work
[4] = mouse fetal metatarsal, Figure 8a

| SMILES | IC50 (mouse fetal metatarsal; [4]) | rescue from growth inhibition by GGOH [1] | rescue from growth inhibition by FOH [1] | IC50 (MCF-7) [nM] | other results |
| --- | --- | --- | --- | --- | --- |
| CC(C)=CCCC(C)=CCC(CC=C(C)CCC=C(C)C)(P(=O)(O)O)P(=O)(O)O [1,1-digeranylmethylene bisphosphonate, reference compound] | – | rescue by GGOH | – | – | – |
| O=P(O)(O)C(O)(Cc1cccc(-c2cccc(NS(=O)(=O)c3ccc4ccccc4c3)c2)c1)P(=O)(O)O [BPH-675] | ~30000 nM | almost fully reversed by addition of 20 μM GGOH | FOH has no effect | – | FPPS inhibition (in words) (Human FPPS): very weak |
| NCCC(O)(P(=O)(O)O)P(=O)(O)O [pamidronate] | – | – | – | ~140000 | – |
| O=P(O)(O)C(O)(Cn1ccnc1)P(=O)(O)O [zoledronate] | – | only a partial rescue by GGOH | – | ~15000 | reduction in tumor cell growth (tumor volume) (SK-ES-1 sarcoma cells): significant (p < 0.01) reduction in tumor cell growth versus control; displacement of bound 14C-labelled olpadronate [3]: far more effective in displacing this bound bisphosphonate than are the lipophilic species; IC50 (mouse fetal metatarsal; Mus musculus): ~100 nM; effect on MDA-MB-231 invasion (MDA-MB-231 cells): essentially no effect even at 10 μM; reduced risk of cancer returning, or death (breast cancer patients): 36% |

Continued, in another order:

| IC50 (mouse fetal metatarsal; [4]) | SMILES | rescue from growth inhibition by GGOH [1] | rescue from growth inhibition by FOH [1] | IC50 (MCF-7) [nM] | other results |
| --- | --- | --- | --- | --- | --- |
| 2900 nM and ~2900 nM | CCCCCCCCCCOc1ccc[n+](CC(P(=O)([O-])O)P(=O)(O)O)c1 (centres unmarked) [BPH-715] | no rescue by either FOH or GGOH | no rescue by either FOH or GGOH | – | weight loss or other adverse effect (SK-ES-1 sarcoma cells): no weight loss or other adverse effect observed; IC50 in tumor cell growth inhibition, fold lower than zoledronate ([2]; versus zoledronate): ~ 100 fold |
| ~1300 nM | CCCCCCCCCCCCOc1ccc[n+](CC(P(=O)(O)O)P(=O)(O)O)c1 [BPH-716] | – | – | – | activity in the cell assays compared with BPH-715 ([2]; growth inhibition and Matrigel invasion assays): about the same activity as BPH-715 |
